According to ChEMBL document CHEMBL1122189, “Preliminary studies of mesoionic 3-(substituted-aryl)-psi-oxatriazoles as potential antihypertensive agents” (1982):

How the values were obtained:
Rattus norvegicus [1] = assay: Hypotensive response (diastolic blood pressure) was determined at 30 minutes for a dose 10 mg/kg administered and 1 mL of corn oil in rat; type: functional, Artery
How it was run: (§1)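 Male Sprague–Dawley rats (250-350 g), femoral artery cannulated under sodium pentobarbital (35 mg/kg ip), restrained supine. Heparin–saline injected into the cannula before recording. Single oral gavage dose in corn oil. Systolic and diastolic pressure taken 30 min after dosing, given as mean (±SE) percent decrease from base line, base line being pressure of animals given 1 mL corn oil.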

Rattus norvegicus [2] = assay: Hypotensive response (systolic blood pressure) was determined at 30 minutes for a dose of 10 mg/kg administered and 1 mL of corn oil in rat; type: functional, Artery; how it was run: as §1
Rattus norvegicus [3] = assay: Hypotensive response for decrease in blood pressure was determined for a dose 90 mg/kg of in rat; type: functional
How it was run: (§2)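 Male Sprague–Dawley rats (250-350 g), femoral artery cannulated under sodium pentobarbital (35 mg/kg ip); pressure recorded by transducer after recovery from anesthesia. Oral gavage in under 1 mL corn oil, doses 1-90 mg/kg; vehicle controls got 1 mL corn oil. Recorded continuously for 30 min, then at intervals. Result is mean (±SE) percent decrease in […] from post-anesthesia base line over the first hour.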

Rattus norvegicus [4] = assay: Hypotensive response for decrease in blood pressure was determined for a dose 1 mg/kg of in rat; type: functional; how it was run: as §2
Rattus norvegicus [5] = assay: Hypotensive response for decrease in blood pressure was determined for a dose 15 mg/kg of in rat; type: functional; how it was run: as §2
Rattus norvegicus [6] = assay: Hypotensive response for decrease in blood pressure was determined for a dose 10 mg/kg of in rat; type: functional; how it was run: as §2
Rattus norvegicus [7] = assay: Hypotensive response for decrease in blood pressure was determined for a dose 25 mg/kg of in rat; type: functional; how it was run: as §2
Rattus norvegicus [8] = assay: Hypotensive response for decrease in blood pressure was determined for a dose 45 mg/kg of in rat; type: functional; how it was run: as §2
Rattus norvegicus [9] = assay: Hypotensive response for decrease in blood pressure was determined for a dose 3 mg/kg of in rat; type: functional; how it was run: as §2
Rattus norvegicus [10] = assay: Hypotensive response for decrease in blood pressure was determined for a dose 0 mg/kg + 1 mL corn oil in rat; type: functional; how it was run: as §2

SMILES | Decrease in blood pressure (Rattus norvegicus [1]) | Decrease in blood pressure (Rattus norvegicus [2]) | other results
[O-]c1n[n+](-c2ccc(Cl)c(Cl)c2)no1 | 30.9% | 31.7% | –
COc1ccc(-[n+]2noc([O-])n2)cc1 | 20% | 22.2% | –
[O-]c1n[n+](-c2c(Cl)cccc2Cl)no1 | 8.3% | 11.5% | –
[O-]c1n[n+](-c2ccccc2)no1 | 52.3% | 51.7% | –
O=[N+]([O-])c1ccc(-[n+]2noc([O-])n2)cc1 | 23.8% | 24.8% | –
[O-]c1n[n+](-c2ccc(Cl)cc2)no1 | 47.9% | 47% | –
Cc1ccc(-[n+]2noc([O-])n2)cc1 | 27.5% | 28.5% | Decrease in blood pressure (Rattus norvegicus [3]): 75.3%; Decrease in blood pressure (Rattus norvegicus [4]): 13.9%; Decrease in blood pressure (Rattus norvegicus [5]): 37.6%; Decrease in blood pressure (Rattus norvegicus [6]): 28%; Decrease in blood pressure (Rattus norvegicus [7]): 48.1%; Decrease in blood pressure (Rattus norvegicus [8]): 53%; Decrease in blood pressure (Rattus norvegicus [9]): 23.5%; Decrease in blood pressure (Rattus norvegicus [10]): 0%
